Assays:
[1] = system: Jurkat; assay: Inhibition of the growth of Jurkat lymphoma cells at 12.5-25.0 ug/ml concentration; type: functional, Homo sapiens
Procedure, shortened: (§1)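 Lymphoma cells were suspended in RPMI 1640 with 20% heat-inactivated FCS, 2 mM L-glutamine, penicillin and streptomycin at 37 °C in 5% CO2. Cells were plated at 0.02×10^6 per well with varied quinone concentrations. MTT reduction was measured on day 3. Five replicate wells were used per concentration, in 2–3 repeat experiments. Inhibition is expressed as % versus 0.5% ethanol vehicle wells.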

[2] = system: Raji; assay: Inhibition of the growth of Raji lymphoma cells at 12.5-25.0 ug/ml concentration; type: functional, Homo sapiens; procedure, shortened: as §1
[3] = system: Raji; assay: Inhibition of the growth of Raji lymphoma cells at 6.25 ug/ml concentration; type: functional; conditions: Homo sapiens; procedure, shortened: as §1
[4] = system: SNB-19; assay: Concentration of compound required to inhibit the growth of SNB-19 cells; type: functional, cell-based; conditions: Homo sapiens
Procedure, shortened: (§2)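 Adherent/epithelial cancer cells were grown in RPMI 1640 with 10% heat-inactivated FCS, 2 mM L-glutamine, penicillin and streptomycin at 37 °C in 5% CO2. Cells were seeded at 0.02×10^6 per well with varied quinone concentrations. MTT readout was taken after 3 days. Five replicate wells were used per concentration, in 2–3 repeat experiments. Results are % inhibition versus untreated wells given 0.5% ethanol vehicle.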

[5] = system: HT-29; assay: Inhibition of the growth of HT-29 colon cancer cells at 3.125 ug/ml concentration; type: functional; conditions: Homo sapiens; procedure, shortened: as §2
[6] = system: Jurkat; assay: Inhibition of the growth of Jurkat lymphoma cells at 0.2 ug/ml concentration; type: functional; conditions: Homo sapiens; procedure, shortened: as §1
[7] = system: Jurkat; assay: Inhibition of the growth of Jurkat lymphoma cells at 1.56 ug/ml concentration; type: functional; conditions: Homo sapiens; procedure, shortened: as §1
[8] = system: MCF7; assay: Inhibition of the growth of MCF-7 mammary cancer cells at 3.125 ug/ml concentration; type: functional; conditions: Homo sapiens; procedure, shortened: as §2
[9] = system: Raji; assay: Inhibition of the growth of Raji lymphoma cells at 0.2 ug/ml concentration; type: functional; conditions: Homo sapiens; procedure, shortened: as §1
[10] = system: Raji; assay: Inhibition of the growth of Raji lymphoma cells at 1.56 ug/ml concentration; type: functional; conditions: Homo sapiens; procedure, shortened: as §1

Molecule `CCCCCC1=CC(=O)C2=C(OC(C)(C)c3ccc(C)cc32)C1=O` has an Inhibition [1] of 50%, an Inhibition [2] of 50% and an inhibition at 6.25 µg/mL [3] of 50%.
With `CCCCCC1=CC(=O)C2=C(OC(C)(C)[C@@H]3CC=C(C)C[C@@H]23)C1=O` the Concentration [4] was 100 µg/mL.
`C=C(C)C1CCC(C)=C[C@H]1C1=C(O)C=C(CCCCC)C(=O)C1=O` (stereo not given in full) gave an inhibition at 3.125 µg/mL [5] of 50%, an inhibition at 0.2 µg/mL [6] of 50% and an inhibition at 1.56 µg/mL [7] of 80%. The inhibition at 3.125 µg/mL [8] was 50%, the inhibition at 0.2 µg/mL [9] was 50% and the inhibition at 1.56 µg/mL [10] was 80%.

From ChEMBL document CHEMBL1148368, “Synthesis and antitumor activity of quinonoid derivatives of cannabinoids” (2004)
